# Assay results as given in ChEMBL document CHEMBL1149292, “A rational utilization of high-throughput screening affords selective, orally bioavailable 1-benzyl-3-carboxyazetidine sphingosine-1-phosphate-1 receptor agonists” (J Med Chem, 2004).
# pIC50: −log10 of the molar value. The source made the active and inactive calls. The calls are words filed in the database; no cut-off is given here.
# Tests used:
# Rattus norvegicus [1] = assay: Decrease in peripheral blood lymphocyte counts in femoral artery cannulated Lewis rat at 3 mg/kg, po after 8 hrs; type: functional
# Outline: (§1)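 Femoral artery cannulated Lewis rats (n = 3) given a single 3 mpk oral dose. PBL counts and plasma compound concentration sampled over time up to 72 h postdose. A repeat 3 mpk po challenge was given to the same animals.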
# [2] = Plasma concentration in femoral artery cannulated Lewis rat at 3 mg/kg, po after 4 hrs; type: ADME, organism-based; set-up: dose 3 mg/kg, route oral
# Outline: (§2)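 Femoral artery cannulated Lewis rats (n = 3) got a single 3 mpk oral dose. Compound plasma concentration (nM) was measured serially over time up to 72 h postdose. Peripheral blood lymphocyte counts were taken in parallel at the same time points. The same animals were later given a second 3 mpk oral dose.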
# Rattus norvegicus [3] = assay: Decrease in peripheral blood lymphocyte counts in Lewis rat at 3 mg/kg, po after 24 hrs; type: functional
# Outline: (§3)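 Rat oral dose-titration at 1–30 mpk po. Peripheral blood lymphocyte counts and plasma compound concentrations determined 24 h postdose.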
# [4] = Volume of distribution at steady state in rat at 2 mg/kg, po and 1 mg/kg, iv; type: ADME, organism-based; settings: in vivo, read-out: Vdss
# [5] = Half life in rhesus monkey at 1 mg/kg, po and 0.5 mg/kg, iv; settings: in vivo
# [6] = Volume of distribution at steady state in Beagle dog at 1 mg/kg, po and 0.5 mg/kg, iv; type: ADME, organism-based, Canis lupus familiaris; settings: in vivo, read-out: Vdss
# [7] = Plasma concentration in Lewis rat at 3 mg/kg, po after 24 hrs; type: ADME, organism-based; set-up: dose 3 mg/kg, route oral; outline: as §3
# [8] = Plasma concentration in femoral artery cannulated Lewis rat at 3 mg/kg, po after 16 hrs; type: ADME, organism-based; set-up: dose 3 mg/kg, route oral; outline: as §2
# Rattus norvegicus [9] = assay: Decrease in peripheral blood lymphocyte counts in femoral artery cannulated Lewis rat at 3 mg/kg, po after 72 hrs; type: functional; outline: as §1
# [10] = Plasma concentration in Lewis rat at 1 mg/kg, po after 24 hrs; type: ADME, organism-based; set-up: dose 1 mg/kg, route oral; outline: as §3
# [11] = Plasma concentration in femoral artery cannulated Lewis rat at 3 mg/kg, po after 1 hr; type: ADME, organism-based; set-up: dose 3 mg/kg, route oral; outline: as §2
# [12] = Plasma concentration in femoral artery cannulated Lewis rat at 3 mg/kg, po after 32 hrs; type: ADME, organism-based; set-up: dose 3 mg/kg, route oral; outline: as §2
# [13] = Plasma concentration in femoral artery cannulated Lewis rat at 3 mg/kg, po after 72 hrs; type: ADME, organism-based; set-up: dose 3 mg/kg, route oral; outline: as §2
# [14] = Plasma clearance in rat at 2 mg/kg, po and 1 mg/kg, iv; type: ADME, organism-based
# Outline: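 Rat PK at 2.0 mpk po and 1.0 mpk iv. Plasma compound levels measured.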
# Rattus norvegicus [15] = assay: Decrease in peripheral blood lymphocyts in Lewis rat at 10 mg/kg, po after 24 hrs relative to control; type: functional; set-up: scale not given: the % may be the effect or the level left; outline: as §3
# Rattus norvegicus [16] = assay: Decrease in peripheral blood lymphocytes in Lewis rat at 1 mg/kg, po after 24 hrs relative to control; type: functional; set-up: scale not given: the % may be the effect or the level left; outline: as §3
# Rattus norvegicus [17] = assay: Decrease in peripheral blood lymphocyte counts in Lewis rat at 30 mg/kg, po after 24 hrs; type: functional; outline: as §3
# [18] = Plasma concentration in Lewis rat at 30 mg/kg, po after 24 hrs; type: ADME, organism-based; set-up: dose 30 mg/kg, route oral; outline: as §3
# Canis familiaris [19] = assay: Maximal decrease in peripheral blood lymphocyte in Beagle dog at 1 mg/kg, po after 24 hrs; type: functional, organism-based; set-up: dose 1 mg/kg; settings: Canis lupus familiaris
# Outline: (§4)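 Complete blood counts run alongside plasma concentrations after a single 1.0 mpk oral dose in beagle dog or rhesus monkey. Lymphocyte counts followed over time, with PBL lowering assessed at 24 h postdose.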
# Rattus norvegicus [20] = assay: Decrease in peripheral blood lymphocyte counts in Lewis rat at 1 mg/kg, po after 24 hrs; type: functional; outline: as §3
# Rattus norvegicus [21] = assay: Decrease in peripheral blood lymphocyte counts in femoral artery cannulated Lewis rat at 3 mg/kg, po after 16 hrs; type: functional; outline: as §1
# Rattus norvegicus [22] = assay: Decrease in peripheral blood lymphocyte counts in Lewis rat at 10 mg/kg, po after 24 hrs; type: functional; outline: as §3
# Rattus norvegicus [23] = assay: Decrease in peripheral blood lymphocyte counts in femoral artery cannulated Lewis rat at 3 mg/kg, po after 12 hrs; type: functional; outline: as §1
# [24] = Plasma concentration in femoral artery cannulated Lewis rat at 3 mg/kg, po after 20 hrs; type: ADME, organism-based; set-up: dose 3 mg/kg, route oral; outline: as §2
# [25] = Bioavailability in rhesus monkey at 1 mg/kg, po and 0.5 mg/kg, iv; type: ADME, organism-based, Macaca mulatta; settings: in vivo
# Outline: (§5)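 Single-dose PK at 1.0 mpk po and 0.5 mpk iv. Plasma compound levels measured.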
# [26] = molecular target: T1, Sphingosine 1-phosphate receptor 4 (Homo sapiens, UniProt O95977); assay: Displacement of [33P]sphingosine 1 phosphate from human S1P4 receptor expressed in CHO cells; type: cell-based
# T1 sequence (O95977 whole entry): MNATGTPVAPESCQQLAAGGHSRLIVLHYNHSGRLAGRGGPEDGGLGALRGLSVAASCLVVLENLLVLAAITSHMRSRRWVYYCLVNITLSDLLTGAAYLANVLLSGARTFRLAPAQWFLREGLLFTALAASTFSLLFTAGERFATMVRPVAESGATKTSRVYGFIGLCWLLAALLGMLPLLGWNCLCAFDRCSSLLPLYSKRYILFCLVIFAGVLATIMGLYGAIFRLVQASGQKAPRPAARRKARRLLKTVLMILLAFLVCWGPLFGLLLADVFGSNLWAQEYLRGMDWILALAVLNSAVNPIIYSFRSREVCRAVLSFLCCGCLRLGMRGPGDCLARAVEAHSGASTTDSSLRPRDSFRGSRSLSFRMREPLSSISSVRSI
# Outline: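 Competition binding with [33P]-labeled S1P on membranes of CHO cells stably expressing each human S1P receptor. Values are the mean of n = 3 determinations.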
# [27] = Plasma concentration in femoral artery cannulated Lewis rat at 3 mg/kg, po after 8 hrs; type: ADME, organism-based; set-up: dose 3 mg/kg, route oral; outline: as §2
# Rhesus monkey = assay: Maximal decrease in peripheral blood lymphocyte in rhesus monkey at 1 mg/kg, po after 24 hrs; type: functional, organism-based; set-up: dose 1 mg/kg; settings: Macaca mulatta; outline: as §4
# Rattus norvegicus [28] = assay: Decrease in peripheral blood lymphocytes in Lewis rat at 30 mg/kg, po after 24 hrs relative to control; type: functional; set-up: scale not given: the % may be the effect or the level left; outline: as §3
# Rattus norvegicus [29] = assay: Decrease in peripheral blood lymphocyte counts in femoral artery cannulated Lewis rat at 3 mg/kg, po after 24 hrs; type: functional; outline: as §1
# [30] = molecular target: Sphingosine 1-phosphate receptor 2 (Homo sapiens, UniProt O95136); assay: Displacement of [33P]sphingosine 1 phosphate from human S1P2 receptor expressed in CHO cells; type: cell-based
# Sequence of Sphingosine 1-phosphate receptor 2 (O95136 whole entry): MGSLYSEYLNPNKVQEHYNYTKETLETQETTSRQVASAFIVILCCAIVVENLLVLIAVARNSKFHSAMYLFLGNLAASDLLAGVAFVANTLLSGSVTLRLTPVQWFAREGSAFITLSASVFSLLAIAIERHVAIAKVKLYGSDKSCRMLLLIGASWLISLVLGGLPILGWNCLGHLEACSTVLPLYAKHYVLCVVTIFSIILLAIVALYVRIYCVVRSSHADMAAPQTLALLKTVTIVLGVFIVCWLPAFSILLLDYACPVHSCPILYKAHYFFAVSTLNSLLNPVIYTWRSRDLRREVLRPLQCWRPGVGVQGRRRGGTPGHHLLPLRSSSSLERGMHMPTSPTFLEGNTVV
# Rattus norvegicus [31] = assay: Decrease in peripheral blood lymphocyte counts in femoral artery cannulated Lewis rat at 3 mg/kg, po after 1 hr; type: functional; outline: as §1
# Rattus norvegicus [32] = assay: Decrease in peripheral blood lymphocyte counts in femoral artery cannulated Lewis rat at 3 mg/kg, po after 0.25 hrs; type: functional; outline: as §1
# Rattus norvegicus [33] = assay: Decrease in peripheral blood lymphocyte counts in femoral artery cannulated Lewis rat at 3 mg/kg, po after 56 hrs; type: functional; outline: as §1
# [34] = Bioavailability in Beagle dog at 1 mg/kg, po and 0.5 mg/kg, iv; type: ADME, organism-based, Canis lupus familiaris; settings: in vivo; outline: as §5
# [35] = Plasma concentration in femoral artery cannulated Lewis rat at 3 mg/kg, po after 0.5 hrs; type: ADME, organism-based; set-up: dose 3 mg/kg, route oral; outline: as §1
# Canis familiaris [36] = assay: Cmax in Beagle dog at 1 mg/kg, po and 0.5 mg/kg, iv; type: ADME, organism-based, Canis lupus familiaris; settings: in vivo; outline: as §5
# [37] = Cmax in rhesus monkey at 1 mg/kg, po and 0.5 mg/kg, iv; type: ADME, organism-based, Macaca mulatta; settings: in vivo; outline: as §5
# [38] = Plasma concentration in Lewis rat at 10 mg/kg, po after 24 hrs; type: ADME, organism-based; set-up: dose 10 mg/kg, route oral; outline: as §3
# Rattus norvegicus [39] = assay: Decrease in peripheral blood lymphocytes in Lewis rat at 3 mg/kg, po after 24 relative to hrs control; type: functional; set-up: scale not given: the % may be the effect or the level left; outline: as §3
smiles,measurement,setting,value
O=C(O)C1CN(Cc2ccc(OCc3cc(-c4ccccc4)c(C(F)(F)F)s3)cc2)C1,Activity,Rattus norvegicus [1],1470 µL⁻¹
same,concentration at 4 h,[2],320 nM
same,Activity,Rattus norvegicus [3],1530 µL⁻¹
same,Vd,[4],10 L/kg
same,half-life,[5],12.5 h
same,Vd,[6],1.6 L/kg
same,concentration at 24 h,[7],95 nM
same,concentration at 16 h,[8],170 nM
same,Activity,Rattus norvegicus [9],7000 µL⁻¹
same,concentration at 24 h,[10],22 nM
same,concentration at 1 h,[11],270 nM
same,concentration at 32 h,[12],34 nM
same,concentration at 72 h,[13],8 nM
same,clearance,[14],12.3 mL/min/kg
same,Activity,Rattus norvegicus [15],78%
same,Activity,Rattus norvegicus [16],68%
same,Activity,Rattus norvegicus [17],1430 µL⁻¹
same,concentration at 24 h,[18],1400 nM
same,Activity,Canis familiaris [19],Active
same,Activity,Rattus norvegicus [20],2230 µL⁻¹
same,Activity,Rattus norvegicus [21],1600 µL⁻¹
same,Activity,Rattus norvegicus [22],1530 µL⁻¹
same,Activity,Rattus norvegicus [23],1530 µL⁻¹
same,concentration at 20 h,[24],150 nM
same,bioavailability,[25],76%
same,IC50,[26],1.6 µM (antagonist)
same,concentration at 8 h,[27],310 nM
same,Activity,Rhesus monkey,Active
same,Activity,Rattus norvegicus [28],79%
same,Activity,Rattus norvegicus [29],1570 µL⁻¹
same,pIC50,[30],< 5.00
same,Activity,Rattus norvegicus [31],3330 µL⁻¹
same,Activity,Rattus norvegicus [32],4400 µL⁻¹
same,Activity,Rattus norvegicus [33],4270 µL⁻¹
same,bioavailability,[34],66%
same,concentration at 0.5 h,[35],200 nM
same,Cmax,Canis familiaris [36],1300 nM
same,Cmax,[37],1800 nM
same,concentration at 24 h,[38],370 nM
same,Activity,Rattus norvegicus [39],78%
